Source: PMC11929782 (Scientific Reports, 2025)
Ends that are not written are not given here.

Legend:
[1] = patients, long-term studies; cited from earlier work
[2] = target: IL17A (Homo sapiens, UniProt Q16552); test: ELISA binding assay, IL17A; conditions: read at 450 nm
[3] = system: NIH3T3 cells; test: Cytotoxicity, CCK-8 assay; assay type: cell-based, murine; conditions: NIH3T3, normal and IL17RA-deficient cells, varying concentrations, 24 h
Method in brief: (§1)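 HaCaT and NIH3T3 cells were grown in DMEM with 10% FBS at 37 °C and 5% CO2. IL17RA was knocked down with siRNA and Lipofectamine 2000, and cells were harvested 48 h post-transfection. Normal and knockdown cells were seeded at 1 × 10⁴ cells/ml and exposed to a range of test compound concentrations for 24 h. CCK-8 was added for 4 h and absorbance read at 450 nm. Mean ± SEM, ≥3 independent experiments.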

[4] = system: RAW264.7 cells; test: Cytotoxicity, CCK-8 assay; assay type: cell-based, murine; conditions: RAW264.7, normal and IL17RA-deficient cells, varying concentrations, 24 h
Method in brief: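 RAW264.7 cells were cultured in RPMI1640 (0.05 mM β-mercaptoethanol, 10% FBS) and polarized to M1 with 1 µg/ml LPS plus 20 ng/ml IFNγ for 24 h. IL17RA was knocked down by siRNA transfection, with cells harvested at 48 h. Normal and knockdown cells (1 × 10⁴ cells/ml) were treated 24 h with varied test compound concentrations. CCK-8 was added for 4 h, then absorbance read at 450 nm. Mean ± SEM, ≥3 independent experiments.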

[5] = system: THP-1 cells; test: Cytotoxicity, CCK-8 assay; assay type: cell-based, human; conditions: THP-1, normal and IL17RA-deficient cells, varying concentrations, 24 h
Method in brief: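 THP-1 cells were cultured in RPMI1640 (0.05 mM β-mercaptoethanol, 10% FBS). They were made into M1 macrophages with 100 ng/ml PMA for 120 h, then 1 µg/ml LPS plus 20 ng/ml IFNγ for 24 h. IL17RA was knocked down by siRNA, with cells harvested at 48 h. Normal and knockdown cells (1 × 10⁴ cells/ml) received test compound at varied concentrations for 24 h. CCK-8 for 4 h; A450. Mean ± SEM, ≥3 independent experiments.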

[6] = system: HaCaT cells; test: Cytotoxicity, CCK-8 assay; assay type: cell-based, human; conditions: normal and IL17RA-deficient cells, varying concentrations, 24 h
Method in brief: as §1

[7] = target: T1, IL17F (Homo sapiens, UniProt Q96PD4); test: ELISA binding assay, IL17F; conditions: read at 450 nm
T1 sequence (Q96PD4 31-163): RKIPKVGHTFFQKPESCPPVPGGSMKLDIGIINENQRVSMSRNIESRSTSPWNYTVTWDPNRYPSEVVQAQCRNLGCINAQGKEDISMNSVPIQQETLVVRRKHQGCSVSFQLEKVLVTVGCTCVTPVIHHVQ

[8] = target: T2, IL17RC (Homo sapiens, UniProt Q8NAC3); test: ELISA binding assay, IL17RC; conditions: read at 450 nm
T2 sequence (Q8NAC3 21-791): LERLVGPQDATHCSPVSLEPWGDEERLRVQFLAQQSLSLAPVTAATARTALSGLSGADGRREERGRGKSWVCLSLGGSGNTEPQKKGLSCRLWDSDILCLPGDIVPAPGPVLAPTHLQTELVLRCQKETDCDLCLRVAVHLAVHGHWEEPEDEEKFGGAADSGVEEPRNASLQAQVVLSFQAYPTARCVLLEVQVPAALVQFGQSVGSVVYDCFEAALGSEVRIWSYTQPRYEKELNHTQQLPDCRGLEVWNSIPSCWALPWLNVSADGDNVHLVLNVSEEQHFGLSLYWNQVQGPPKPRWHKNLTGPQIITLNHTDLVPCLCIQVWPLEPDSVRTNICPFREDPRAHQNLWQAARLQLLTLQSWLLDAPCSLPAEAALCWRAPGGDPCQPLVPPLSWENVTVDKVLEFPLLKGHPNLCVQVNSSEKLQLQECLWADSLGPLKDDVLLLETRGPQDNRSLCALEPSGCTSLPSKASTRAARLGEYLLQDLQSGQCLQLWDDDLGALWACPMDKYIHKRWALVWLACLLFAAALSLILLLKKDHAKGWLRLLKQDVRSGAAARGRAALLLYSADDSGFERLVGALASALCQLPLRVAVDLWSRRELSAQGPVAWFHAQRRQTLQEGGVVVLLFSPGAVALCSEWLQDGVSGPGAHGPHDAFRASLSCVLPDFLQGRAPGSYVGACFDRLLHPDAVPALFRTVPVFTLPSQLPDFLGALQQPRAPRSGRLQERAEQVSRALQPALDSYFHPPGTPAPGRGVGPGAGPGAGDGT

[9] = target: T3, Human IL17RA protein (human, UniProt Q96F46 33-320); test: MST
[10] = target: T3, Human IL17RA protein; test: SPR

IL17A, sequence (Q16552 24-155, species assumed): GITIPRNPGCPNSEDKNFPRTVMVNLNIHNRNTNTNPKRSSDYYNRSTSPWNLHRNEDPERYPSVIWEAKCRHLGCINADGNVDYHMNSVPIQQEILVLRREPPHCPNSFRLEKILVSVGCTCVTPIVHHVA

Ixekizumab
Immunogenicity [1]: variable immunogenicity

ASPVIYHL-NH2 [AL-8(0)]
EC50 for binding to IL17A [2]: no measurable | Cytotoxicity (cell viability, CCK-8) [3]: not directly cytotoxic | Cytotoxicity (cell viability, CCK-8) [4]: not directly cytotoxic | Cytotoxicity (cell viability, CCK-8) [5]: not directly cytotoxic | Cytotoxicity (cell viability, CCK-8) [6]: not directly cytotoxic | EC50 for binding to IL17F [7]: no measurable | EC50 for binding to IL17RC [8]: no measurable

Secukinumab
ADA incidence rate [1]: < 1%

B1: AL-8(0) (peptide)
peptide: ASPVIYHL-NH2
Kd [9]: 89 nM | Kd [10]: 83 nM
